Measured values reported in ChEMBL document CHEMBL1240446, “Synthesis and biological activities of novel amine-derived bis-azoles as potential antibacterial and antifungal agents” (2010).
≈ marks a conversion by molar mass, not a printed value.

Legend:
Format in all cases: functional
[1] = test system: Staphylococcus aureus; experiment: Antibacterial activity against Staphylococcus aureus ATCC 29213 after 24 hrs by micro-broth dilution method; conditions: ATCC 29213, 24 h
In short: (§1)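 Broth microdilution per NCCLS in Mueller-Hinton broth. Inoculum adjusted in sterile saline to 1×10^4–1×10^5 CFU. Compounds taken from DMSO stocks and serially diluted two-fold to final 256–0.25 µg/mL (11 levels). Incubation 37 °C, 24 h, with a DMSO solvent control. Growth read visually and spectrophotometrically. MIC is the lowest concentration that arrests growth.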

[2] = test system: Pseudomonas aeruginosa; experiment: Antibacterial activity against Pseudomonas aeruginosa ATCC 27853 after 24 hrs by micro-broth dilution method; conditions: ATCC 27853, 24 h
In short: (§2)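 MIC by broth microdilution following NCCLS methods. Inoculum adjusted in sterile saline to 1×10^4–1×10^5 CFU. Compounds from DMSO stocks, two-fold serial dilutions in Mueller-Hinton broth at 256 down to 0.25 µg/mL. Incubation 37 °C, 24 h. DMSO solvent control at matching dilutions. Growth read visually and spectrophotometrically. MIC is the lowest concentration arresting growth.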

[3] = test system: Aspergillus fumigatus; experiment: Antifungal activity against Aspergillus fumigatus ATCC 96918 after 24 hrs by micro-broth dilution method; conditions: ATCC 96918, 24 h
In short: (§3)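 Broth microdilution per NCCLS. Spore suspension in sterile distilled water, taken from 1-day-old cultures on Sabouraud agar, final 1–5×10^3 spores/mL. Compounds diluted from stocks in RPMI 1640 to eleven concentrations, 0.25–256 µg/mL. Incubation 35 °C, 24 h. Growth scored visually and spectrophotometrically. MIC is the lowest concentration arresting fungal growth.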

[4] = test system: Bacillus subtilis; experiment: Antibacterial activity against Bacillus subtilis ATCC 21216 after 24 hrs by micro-broth dilution method; conditions: ATCC 21216, 24 h; in short: as §2
[5] = test system: Escherichia coli; experiment: Antibacterial activity against Escherichia coli ATCC 25922 after 24 hrs by micro-broth dilution method; conditions: ATCC 25922, 24 h; in short: as §2
[6] = test system: Bacillus; experiment: Antibacterial activity against Bacillus proteus ATCC 13315 after 24 hrs by micro-broth dilution method; conditions: ATCC 13315, 24 h; in short: as §2
[7] = test system: Staphylococcus aureus; experiment: Antibacterial activity against methicillin-resistant Staphylococcus aureus N315 after 24 hrs by micro-broth dilution method; conditions: N315, 24 h; in short: as §1
[8] = test system: Candida albicans; experiment: Antifungal activity against Candida albicans ATCC 76615 after 24 hrs by micro-broth dilution method; conditions: ATCC 76615, 24 h; in short: as §3

| Structure (SMILES) | MIC [1] | MIC [2] | MIC [3] | MIC [4] | MIC [5] | MIC [6] | MIC [7] | MIC [8] |
| --- | --- | --- | --- | --- | --- | --- | --- | --- |
| Fc1ccc(CN(CCn2ccnc2)CCn2ccnc2)c(F)c1.O=[N+]([O-])O | 32 µg/mL | 64 µg/mL | > 256 µg/mL | 16 µg/mL | 32 µg/mL | 64 µg/mL | 32 µg/mL | 128 µg/mL |
| Clc1cccc(CN(CCn2cncn2)CCn2cncn2)c1 | 256 µg/mL (≈ 772 µM) | 16 µg/mL (≈ 48.2 µM) | > 256 µg/mL | > 256 µg/mL | > 256 µg/mL | 32 µg/mL (≈ 96.4 µM) | 256 µg/mL (≈ 772 µM) | > 256 µg/mL |
| Clc1ccc(CN(CCn2ccnc2)CCn2ccnc2)c(Cl)c1 | 8 µg/mL (≈ 22 µM) | 4 µg/mL (≈ 11 µM) | > 256 µg/mL | 32 µg/mL (≈ 87.8 µM) | 16 µg/mL (≈ 43.9 µM) | 32 µg/mL (≈ 87.8 µM) | 16 µg/mL (≈ 43.9 µM) | 128 µg/mL (≈ 351 µM) |
| Clc1ccc(CN(CCn2ccnc2)CCn2ccnc2)c(Cl)c1.O=[N+]([O-])O | 16 µg/mL | 4 µg/mL | > 256 µg/mL | 16 µg/mL | 32 µg/mL | 64 µg/mL | 16 µg/mL | 128 µg/mL |
| Clc1ccc(CN(CCn2ccnc2)CCn2ccnc2)cc1 | 64 µg/mL (≈ 194 µM) | 64 µg/mL (≈ 194 µM) | > 256 µg/mL | 64 µg/mL (≈ 194 µM) | 32 µg/mL (≈ 97 µM) | 128 µg/mL (≈ 388 µM) | 64 µg/mL (≈ 194 µM) | > 256 µg/mL |
| OCCN(CCO)Cc1ccc(Cl)cc1 | > 256 µg/mL | 256 µg/mL (≈ 1110 µM) | > 256 µg/mL | > 256 µg/mL | 256 µg/mL (≈ 1110 µM) | 256 µg/mL (≈ 1110 µM) | > 256 µg/mL | > 256 µg/mL |
| Cl.Clc1ccc(CN(CCn2cncn2)CCn2cncn2)cc1Cl | 32 µg/mL | 32 µg/mL | 256 µg/mL | 16 µg/mL | 32 µg/mL | 0.25 µg/mL | 32 µg/mL | 128 µg/mL |
| Clc1ccccc1CN(CCn1ccnc1)CCn1ccnc1 | 128 µg/mL (≈ 388 µM) | 256 µg/mL (≈ 776 µM) | > 256 µg/mL | > 256 µg/mL | 16 µg/mL (≈ 48.5 µM) | > 256 µg/mL | 256 µg/mL (≈ 776 µM) | > 256 µg/mL |
| Clc1ccc(CN(CCn2ccnc2)CCn2ccnc2)cc1Cl | 16 µg/mL (≈ 43.9 µM) | 64 µg/mL (≈ 176 µM) | 64 µg/mL (≈ 176 µM) | 16 µg/mL (≈ 43.9 µM) | 16 µg/mL (≈ 43.9 µM) | 64 µg/mL (≈ 176 µM) | 32 µg/mL (≈ 87.8 µM) | > 256 µg/mL |
| Clc1ccccc1CN(CCn1cncn1)CCn1cncn1 | > 256 µg/mL | 128 µg/mL (≈ 386 µM) | > 256 µg/mL | > 256 µg/mL | 256 µg/mL (≈ 772 µM) | > 256 µg/mL | > 256 µg/mL | > 256 µg/mL |
| Cl.Fc1ccc(CN(CCn2cncn2)CCn2cncn2)c(F)c1 | 64 µg/mL | 8 µg/mL | 256 µg/mL | 32 µg/mL | 64 µg/mL | 256 µg/mL | > 256 µg/mL | 32 µg/mL |
| Cc1cc2ncn(CCN(CCn3cnc4cc(C)c(C)cc43)Cc3ccc(Cl)cc3Cl)c2cc1C | 128 µg/mL (≈ 246 µM) | 128 µg/mL (≈ 246 µM) | > 256 µg/mL | 64 µg/mL (≈ 123 µM) | 16 µg/mL (≈ 30.7 µM) | 32 µg/mL (≈ 61.5 µM) | > 256 µg/mL | > 256 µg/mL |
| Fc1ccc(CN(CCn2cnc3ccccc32)CCn2cnc3ccccc32)c(F)c1 | 64 µg/mL (≈ 148 µM) | > 256 µg/mL | > 256 µg/mL | 64 µg/mL (≈ 148 µM) | 128 µg/mL (≈ 297 µM) | 64 µg/mL (≈ 148 µM) | > 256 µg/mL | > 256 µg/mL |
| OCCN(CCO)Cc1ccccc1Cl | > 256 µg/mL | > 256 µg/mL | > 256 µg/mL | > 256 µg/mL | > 256 µg/mL | 256 µg/mL (≈ 1110 µM) | > 256 µg/mL | > 256 µg/mL |
| Fc1ccc(CN(CCn2cncn2)CCn2cncn2)c(F)c1 | 128 µg/mL (≈ 384 µM) | 8 µg/mL (≈ 24 µM) | > 256 µg/mL | 64 µg/mL (≈ 192 µM) | 64 µg/mL (≈ 192 µM) | > 256 µg/mL | > 256 µg/mL | > 256 µg/mL |
| Clc1cccc(CN(CCn2ccnc2)CCn2ccnc2)c1 | 64 µg/mL (≈ 194 µM) | 32 µg/mL (≈ 97 µM) | > 256 µg/mL | 128 µg/mL (≈ 388 µM) | 32 µg/mL (≈ 97 µM) | 64 µg/mL (≈ 194 µM) | > 256 µg/mL | > 256 µg/mL |
| Fc1ccc(CN(CCn2ccnc2)CCn2ccnc2)c(F)c1 | 32 µg/mL (≈ 96.6 µM) | 128 µg/mL (≈ 386 µM) | > 256 µg/mL | 32 µg/mL (≈ 96.6 µM) | 64 µg/mL (≈ 193 µM) | 64 µg/mL (≈ 193 µM) | 32 µg/mL (≈ 96.6 µM) | > 256 µg/mL |
| OCCN(CCO)Cc1ccc(Cl)cc1Cl | 128 µg/mL (≈ 485 µM) | 128 µg/mL (≈ 485 µM) | 256 µg/mL (≈ 969 µM) | 256 µg/mL (≈ 969 µM) | 256 µg/mL (≈ 969 µM) | 128 µg/mL (≈ 485 µM) | 256 µg/mL (≈ 969 µM) | 128 µg/mL (≈ 485 µM) |
| OCCN(CCO)Cc1cccc(Cl)c1 | > 256 µg/mL | > 256 µg/mL | > 256 µg/mL | > 256 µg/mL | > 256 µg/mL | > 256 µg/mL | > 256 µg/mL | > 256 µg/mL |
| Fc1ccc(CN(CCn2cncn2)CCn2cncn2)c(F)c1.O=[N+]([O-])O | 128 µg/mL | 16 µg/mL | > 256 µg/mL | 32 µg/mL | 128 µg/mL | > 256 µg/mL | > 256 µg/mL | 64 µg/mL |
| OCCN(CCO)Cc1ccc(F)cc1F | 256 µg/mL (≈ 1110 µM) | 256 µg/mL (≈ 1110 µM) | > 256 µg/mL | 256 µg/mL (≈ 1110 µM) | 128 µg/mL (≈ 554 µM) | 256 µg/mL (≈ 1110 µM) | > 256 µg/mL | 256 µg/mL (≈ 1110 µM) |
| Clc1ccc(CN(CCn2cncn2)CCn2cncn2)cc1Cl.O=[N+]([O-])O | 16 µg/mL | 64 µg/mL | > 256 µg/mL | 16 µg/mL | 32 µg/mL | 0.25 µg/mL | 64 µg/mL | 256 µg/mL |
| Cl.Fc1ccc(CN(CCn2ccnc2)CCn2ccnc2)c(F)c1 | 16 µg/mL | 64 µg/mL | > 256 µg/mL | 8 µg/mL | 16 µg/mL | 32 µg/mL | 16 µg/mL | 128 µg/mL |
| Clc1ccc(CN(CCn2cncn2)CCn2cncn2)c(Cl)c1.O=[N+]([O-])O | 32 µg/mL | 16 µg/mL | 128 µg/mL | 128 µg/mL | 64 µg/mL | 8 µg/mL | 256 µg/mL | 0.25 µg/mL |
| Clc1ccc(CN(CCn2cncn2)CCn2cncn2)cc1 | > 256 µg/mL | 16 µg/mL (≈ 48.2 µM) | > 256 µg/mL | > 256 µg/mL | 256 µg/mL (≈ 772 µM) | 128 µg/mL (≈ 386 µM) | > 256 µg/mL | > 256 µg/mL |
